From PubChem
mIAP block: mouse IAP inhibition; purified mouse IAP, CDP-Star luminescence, 30 min; 330,000 compounds, 0.2% hits; inhibition, % at 10 µM;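 active = inhibition of at least 40% at 10 µM in the primary screen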;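 also: plate controls were DMSO with enzyme for no effect and no enzyme wells for full effect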
mIAP act: increases mouse intestinal alkaline phosphatase activity. muIAP, CDP-Star luminescence, 30 min; stronger effect = higher value; 1 = vehicle-only enzyme signal, 0 = enzyme-free wells. activation factor at 10 µM. 330,000 compounds, 0.24% hits. AID 2805;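 active = activation factor of at least 2 at 20 µM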
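also added = chemiluminescent substrate CDP-Star | test system = mouse IAP enzyme | signal = chemiluminescence readout | compound = DMSO-dissolved test compounds | incubation = 30 min at room temperature | benchmarks = DMSO wells, no-enzyme wells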
bIAP inhibitor: blocks bovine intestinal alkaline phosphatase activity; 190,000 tested, under 10 active; purified bovine IAP, CDP-star luminescence, 30 min; inhibition, % at 20 µM;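 active = over 50% inhibition of intestinal alkaline phosphatase at 20 µM in the single-dose screen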
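Incubation: 30 min reaction at room temperature / Material: purified bovine intestinal alkaline phosphatase (IAP) enzyme / Input: enzyme at 1/65,000,000 dilution / Dosing: 20 µM single dose / Signal: CDP-star luminescence signal / Reagent: CDP-star chemiluminescent phosphatase substrate, 30 µM final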
bIAP act: increases bovine intestinal alkaline phosphatase activity. purified bovine IAP, CDP-star luminescence, 30 min; stronger effect = higher value; fold of DMSO-control signal, blank-subtracted. activation factor at 20 µM. 200,000 compounds, 0.17% hits;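 active = activation factor of 2 or more at 20 µM, a signal rise over negative controls twice the positive control's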
hIAP activ: human IAP activation. purified human IAP, CDP-Star luminescence, 30 min; stronger effect = higher value; 1 = vehicle-only enzyme, 0 = enzyme-free background. activation factor at 10 µM. 330,000 compounds, 0.16% hits. AID 2524;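 active = activation factor of the enzyme at least 2-fold when tested at 20 µM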
Target sequence (P09923 whole entry, looked up): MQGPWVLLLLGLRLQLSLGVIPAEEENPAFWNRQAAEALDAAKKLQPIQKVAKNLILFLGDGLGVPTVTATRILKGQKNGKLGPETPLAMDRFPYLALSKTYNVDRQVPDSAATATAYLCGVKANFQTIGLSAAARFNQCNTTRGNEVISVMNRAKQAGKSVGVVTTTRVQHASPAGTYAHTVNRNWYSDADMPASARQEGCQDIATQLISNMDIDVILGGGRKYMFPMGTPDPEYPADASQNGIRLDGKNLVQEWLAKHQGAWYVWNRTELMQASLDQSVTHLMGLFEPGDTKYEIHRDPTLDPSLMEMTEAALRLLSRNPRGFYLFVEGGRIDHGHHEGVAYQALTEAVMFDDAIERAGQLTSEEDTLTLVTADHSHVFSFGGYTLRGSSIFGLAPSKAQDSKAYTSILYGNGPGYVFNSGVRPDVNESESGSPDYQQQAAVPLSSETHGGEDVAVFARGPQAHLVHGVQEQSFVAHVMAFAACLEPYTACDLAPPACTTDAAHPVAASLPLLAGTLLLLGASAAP
hIAP inh: human IAP inhibition | inhibition, % at 10 µM | purified IAP, CDP-Star luminescence, 30 min | P09923 | 330,000 compounds, 0.12% hits;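 active = inhibition reaching a set limit with compound at 10 µM in the primary screen, cut at about 35% in these data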;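 also: plate controls were DMSO wells with enzyme for no effect and no-enzyme buffer wells for full effect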
hIAP act confirm: human IAP activation confirmation; shares compounds with hIAP activ; purified IAP, CDP-Star luminescence, 30 min; stronger effect = lower value; activation (%Activity, negative = activation), % at 8.3 µM; 880 compounds, 10% hits;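 active = at least twofold enzyme activation in any of six single-dose repeats, which the averaged readout prints as negative percent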
mIAP inh confirm: mouse IAP inhibition confirmation; 11,000 compounds, 4.7% hits; AID 434971; inhibition, % at 10 µM; purified mouse IAP, CDP-Star luminescence, 30 min; shares compounds with mIAP block;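 active = inhibition of at least 40% at 10 µM in either of the two replicates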;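 also: plate controls were DMSO wells with enzyme for no effect and buffer wells lacking enzyme for full effect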
Active calls of the source: *; i = inactive; . = no result shown. Most compounds without a hit are left out; they make up all but 0.72% or so of the library.

SMILES	mIAP block	mIAP act	bIAP inhibitor	bIAP act	hIAP activ	hIAP inh	mIAP inh confirm	others
O=C1NC(=S)NC(=O)C1=Cc1ccc2c(c1)CCN2CCCCl	66*	0.34	.	.	1	-2	73*
C[C@]12CCC3C(CC[C@H]4C[C@@H](O)CC[C@]34C)C1C[C@H](Br)[C@@H]2O (stereo not given in full)	-13	1.1	.	.	1.2	-15	.
N#CC(C#N)=Cc1ccc(O)c(O)c1	46*	0.54	.	.	0.67	33	66*
CCOC(=O)c1c(-n2c(C)cc(C=C3C(=O)NC(=S)NC3=O)c2C)sc2c1CCCC2	51*	0.49	.	0.5	1	-2	.
Cc1ccc(CN2C3CCCC2CC(NC(=O)Nc2cccc(F)c2)C3)cc1 (stereo not given)	i	11*	i	6.7*	2.2*	-117	-348	hIAP act confirm=-4
O=C1NC(=O)N(Cc2ccc(F)cc2)C(=O)/C1=C\C=C\c1ccco1	59*	0.41	.	.	0.99	1	61*
O=C(NC1CCCCC1)Oc1cc2oc(=O)sc2cc1Cl	61*	0.39	.	.	1.1	-8	76*
CCN(CC)c1ccc(/C=C2/C(=O)NC(=O)N(CC3CCCO3)C2=O)cc1 (stereo not given)	3	0.97	1	1	0.91	9	.
O=C1NC(=O)N(c2ccccc2)C(=O)/C1=C\c1ccc([N+](=O)[O-])s1	41*	0.59	.	.	0.98	2	53*
NS(=O)(=O)c1ccc(-c2ccc(C=C3C(=O)NC(=O)NC3=O)o2)cc1	64*	0.35	.	.	0.93	7	.
COC(=O)C1=C(c2ccc(OC(F)(F)F)cc2)C[C@@H]2CC[C@H]1N2C(=O)N1CCC(C)CC1	3	0.97	.	.	0.97	3	.
CCOc1ccc2nc(N=Nc3c(O)[nH]c(=S)[nH]c3=O)sc2c1	44*	0.56	34	0.7	0.84	16	.
O=c1[nH]c(Cl)ccc1CN1CCOCC1	1	0.99	.	.	1.1	-11	.
CCN(CC)c1ccc(/C=C2\C(=O)NC(=O)N(Cc3ccco3)C2=O)cc1	49*	0.51	14	0.9	0.95	5	53*
CCOC(=O)c1cncn1[C@@H](C)c1ccccc1	8	0.92	.	.	0.96	4	.
COC(=O)C1=C(c2cc3ccccc3s2)C[C@@H]2CC[C@H]1N2C	3	0.97	.	.	0.9	10	.
CC1(C)C2SCC(=O)N2CCN1CC(=O)NN (stereo not given)	-2	1	.	.	1.1	-6	.
CN1C2CCC1C(C(=O)O)C(O)C2 (stereo not given)	-7	1.1	.	.	1.3	-26	.
COc1ccc(N2C(=O)NC(=O)/C(=C\c3ccc([N+](=O)[O-])s3)C2=O)cc1	23	0.77	2	1	0.95	5	.
CC(C)(C#CC(=O)O)OOC(c1ccccc1)(c1ccccc1)c1ccccc1	-4	1	.	.	0.92	8	.
COc1cc(/C=C/[N+](=O)[O-])ccc1O	46*	0.54	11	0.9	0.76	24	.
Cc1ccc(CN2C3CCCC2CC(NC(=S)NCc2ccccc2)C3)cc1 (stereo not given)	-353	4.5*	-320	4.2*	2	-100	-188
O=C/C=C/c1ccccc1	4	0.96	.	.	0.91	9	.
O=C1NC(=O)N(Cc2ccccc2)C(=O)/C1=C/C=C/c1ccco1	57*	0.43	.	.	0.99	1	66*
CN1C(=O)C(=Cc2ccc(N3CCCCCC3)o2)C(=O)N(C)C1=S	43*	0.57	27	0.7	0.99	1	.
SMILES	mIAP block	mIAP act	bIAP inhibitor	bIAP act	hIAP activ	hIAP inh	mIAP inh confirm	others
C[C@]12CCC3C(CC[C@H]4C[C@H](OC(=O)c5cccnc5)CC[C@]34C)C1CCC2=O (stereo not given in full)	0	1	.	.	1.1	-10	.
O=C1NC(=O)N(c2ccccc2F)C(=O)/C1=C/c1ccc(Sc2nc3ccccc3[nH]2)o1	.	.	13	0.9	.	.	.
CC(C)(C)c1cc(C=C(C#N)C#N)cc(C(C)(C)C)c1O	24	0.76	.	.	0.8	20	.
CC(C)Cc1nnc(NC(=O)CCC(=O)N2CCC3(CC2)OCCO3)s1	-7	1.1	.	.	2.3*	-133	.	hIAP act confirm=-77
Cc1cccc(OCCn2cccc2/C=C2/C(=O)NC(=O)N(Cc3ccco3)C2=O)c1	40*	0.6	.	.	0.9	10	57*
CCN1C(=O)C(=Cc2ccc(C)s2)C(=O)N(CC)C1=S	11	0.89	13	0.9	0.91	9	.
Nc1ncc([N+](=O)[O-])s1	43*	0.57	.	.	1.2	-17	.
Cc1cccc(-n2c(C)nc3ccc(Cl)cc3c2=O)c1	-4	1	.	.	1	0	.
c1nc2nc3c(c(N4CCNCC4)n2n1)CCCC3	-12	1.1	.	.	1.1	-10	.
